The text below walks through data of publication PMC12765261 (Journal of Pharmaceutical Analysis, 2025).

The nature of data set [1]: Hygroscopicity test. It counts as physicochemical. The settings on record: 25 °C/80% RH for 24 h. The gist of the method:
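Co-amorphous samples were held at 25 °C/80% RH for 24 h, and percentage weight gain was calculated, n = 3. Pharmacopeial criteria were applied: a gain above 2% but below 15% counts as hygroscopic.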

The nature of data set [2]: Stability experiments. In kind it is physicochemical. The following applies: 75% RH for 5 and 10 days.
In data set [3] the test system is GLUT4 expression in HepG2 cells. Nature of the data set: GLUT4 immunofluorescence. The following applies: 2 h pre-treatment before HGHI incubation. In kind it is cell-based. The gist of the method: (§1)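 Before the high-glucose/high-insulin step (30 mM glucose, 5 μM insulin, 30 h), cells were pre-treated for 2 h with the PI3K inhibitor LY294002 or the AMPK inhibitor dorsomorphin. They then received test compounds at varying concentrations for 24 h. GLUT4 was immunostained with a rabbit polyclonal primary and a fluorescein-conjugated secondary, with DAPI for nuclei. Cells were imaged by confocal microscopy and GLUT4 signal was quantified.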

In data set [4] the test system is GLUT4 expression in H9c2 cells. In words: GLUT4 immunofluorescence. It counts as cell-based. The following applies: 2 h pre-treatment before HGHI incubation. The gist of the method:
as §1

Data set [5] has as its system H9c2 cells. Nature of the data set: Cytotoxicity, MTT assay under HGHI conditions. In kind it is cell-based. The following applies: 24 h. The gist of the method: (§2)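 Cell lines were kept in DMEM (25 mM glucose, 10% FBS, 1% penicillin/streptomycin) at 37 °C and 5% CO2. Insulin resistance was induced with 30 mM glucose plus 5 μM insulin for 30 h. Cells were then exposed for 24 h under these conditions to a range of concentrations of the single components, a physical mixture or the co-amorphous system. Viability was read by MTT, n = 3, mean ± SD.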

Data set [6] relates to HepG2 cells. Nature of the data set: Cytotoxicity, MTT assay under HGHI conditions. In kind it is cell-based. The settings on record: 24 h. In outline:
as §2
(Tetrazolium assays rely on reduction of a dye to a coloured formazan, in cell work by metabolically active cells.)

Counter-ions that a name gives are not always drawn.

For the compound `CCOc1ccc(Cc2cc([C@@H]3O[C@H](CO)[C@@H](O)[C@H](O)[C@H]3O)ccc2Cl)cc1` [DAP, Dapagliflozin], the “Percentage of weight gain (hygroscopicity)” value in data set [1] came out at 5.36%. Further, the “Phase stability under high humidity (XRD)” value in data set [2] was “remained amorphous”.
In the case of `O=c1cc(N2CCOCC2)oc2c(-c3ccccc3)cccc12` [LY294002], the “Effect of inhibitor on GLUT4 fluorescence induced by COA-I” value in data set [3] and in data set [4] was “attenuated” each time.
On to `CCc1ccc(CCOc2ccc(CC3SC(=O)NC3=O)cc2)nc1` (stereo not drawn) [PIO, Pioglitazone], for which the Concentrations showing cytotoxicity entry in data set [5] and in data set [6] was “higher than 10 μM” in each case. The “Percentage of weight gain (hygroscopicity)” value in data set [1] is 0.86%.
As for `c1cc(-c2cnn3cc(-c4ccc(OCCN5CCCCC5)cc4)cnc23)ccn1` [compound C, dorsomorphin (compound C) dihydrochloride], the “Effect of inhibitor on GLUT4 fluorescence induced by COA-I” value in data set [3] and in data set [4] was “attenuated” throughout.
